Laboratory results as given in ChEMBL document CHEMBL4732237, “Discovery of 4-alkoxy-2-aryl-6,7-dimethoxyquinolines as a new class of topoisomerase I inhibitors endowed with potent in vitro anticancer activity” (2021).

These molecules were tested on Malme-3M (assay: Growth inhibition of human Malme-3M cells at 10 uM incubated for 48 hrs by sulforhodamine B assay relative to control). Conditions: read-out: GI.
Assay type: functional
Method in brief: (§1)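 NCI one-dose screen. Cells grown in RPMI 1640 with 5% FBS and 2 mM L-glutamine, plated and incubated 24 h at 37 °C, 5% CO2. DMSO-dissolved drug added, then 48 h further incubation. Adherent cells fixed with cold TCA, suspension cells fixed after settling. Stained with 0.4% SRB, absorbance read at 515 nm. Reported as percent growth relative to no-drug control and time-zero cell number.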

Structure (SMILES) | inhibition of growth at 10 µM
COc1cc2nc(-c3ccc(C(F)(F)F)cc3)cc(OCCN3CCC(O)CC3)c2cc1OC | 13%

What follows are molecules tested on TK-10 (assay: Growth inhibition of human TK-10 cells at 10 uM incubated for 48 hrs by sulforhodamine B assay relative to control). Conditions: read-out: GI.
Assay type: functional
Method in brief: (§2)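 NCI one-dose screen across a 59-line panel. Cells were grown in RPMI 1640 with 5% FBS and 2 mM L-glutamine, plated and pre-incubated 24 h, then exposed to drug for 48 h at 37 °C, 5% CO2. Adherent cells were fixed with cold TCA (10% final), stained with 0.4% SRB in 1% acetic acid and read at 515 nm. Result is percent growth relative to no-drug control and time-zero cell count.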

Structure (SMILES) | inhibition of growth at 10 µM
COc1cc2nc(-c3ccc(C(F)(F)F)cc3)cc(OCCN3CCC(O)CC3)c2cc1OC | 13%

These molecules were tested on MDA-MB-468 (assay: Growth inhibition of human MDA-MB-468 cells at 10 uM incubated for 48 hrs by sulforhodamine B assay relative to control). Conditions: read-out: GI.
Assay type: functional
Method in brief: (§3)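 NCI-60 single-dose screen. Cells were grown in RPMI 1640 with 5% FBS and 2 mM L-glutamine and plated 24 h before drug addition. Compound was added at one concentration in DMSO-derived medium and incubated for 48 h at 37 °C in 5% CO2. Read-out was SRB protein stain at 515 nm. Result is percent growth versus the no-drug control and the time-zero cell count; values below 0 indicate lethality.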

Structure (SMILES) | inhibition of growth at 10 µM
COc1cc2nc(-c3ccc(C(F)(F)F)cc3)cc(OCCN3CCC(O)CC3)c2cc1OC | 13%

Each molecule was assayed on OVCAR-5 (assay: Growth inhibition of human OVCAR-5 cells at 10 uM incubated for 48 hrs by sulforhodamine B assay relative to control). Conditions: read-out: GI.
Assay type: functional
Method in brief: as §1

Structure (SMILES) | inhibition of growth at 10 µM
COc1cc2nc(-c3ccc(C(F)(F)F)cc3)cc(OCCN3CCC(O)CC3)c2cc1OC | 13%

The molecules below were run on HOP-92 (assay: Growth inhibition of human HOP-92 cells at 10 uM incubated for 48 hrs by sulforhodamine B assay relative to control). Conditions: read-out: GI.
Assay type: functional
Method in brief: as §3

Structure (SMILES) | inhibition of growth at 10 µM
COc1cc2nc(-c3ccc(C(F)(F)F)cc3)cc(OCCN3CCC(O)CC3)c2cc1OC | 13%

The molecules below were run on EKVX (assay: Growth inhibition of human EKVX cells at 10 uM incubated for 48 hrs by sulforhodamine B assay relative to control). Conditions: read-out: GI.
Assay type: functional
Method in brief: as §3

Structure (SMILES) | inhibition of growth at 10 µM
COc1cc2nc(-c3ccc(C(F)(F)F)cc3)cc(OCCN3CCC(O)CC3)c2cc1OC | 13%

These molecules were tested on SW-620 (assay: Growth inhibition of human SW-620 cells at 10 uM incubated for 48 hrs by sulforhodamine B assay relative to control). Conditions: read-out: GI.
Assay type: functional
Method in brief: as §2

Structure (SMILES) | inhibition of growth at 10 µM
COc1cc2nc(-c3ccc(C(F)(F)F)cc3)cc(OCCN3CCC(O)CC3)c2cc1OC | 13%

Each molecule was assayed on Hs-578T (assay: Growth inhibition of human HS-578T cells at 10 uM incubated for 48 hrs by sulforhodamine B assay relative to control). Conditions: read-out: GI.
Assay type: functional
Method in brief: as §3

Structure (SMILES) | inhibition of growth at 10 µM
COc1cc2nc(-c3ccc(C(F)(F)F)cc3)cc(OCCN3CCC(O)CC3)c2cc1OC | 13%

The molecules below were run on SNB-19 (assay: Growth inhibition of human SNB-19 cells at 10 uM incubated for 48 hrs by sulforhodamine B assay relative to control). Conditions: read-out: GI.
Assay type: functional
Method in brief: as §1

Structure (SMILES) | inhibition of growth at 10 µM
COc1cc2nc(-c3ccc(C(F)(F)F)cc3)cc(OCCN3CCC(O)CC3)c2cc1OC | 13%

Each molecule was assayed on K562 (assay: Growth inhibition of human K562 cells at 10 uM incubated for 48 hrs by sulforhodamine B assay relative to control). Conditions: read-out: GI.
Assay type: functional
Method in brief: as §3

Structure (SMILES) | inhibition of growth at 10 µM
COc1cc2nc(-c3ccc(C(F)(F)F)cc3)cc(OCCN3CCC(O)CC3)c2cc1OC | 13%

These molecules were tested on PC-3 (assay: Growth inhibition of human PC-3 cells at 10 uM incubated for 48 hrs by sulforhodamine B assay relative to control). Conditions: read-out: GI.
Assay type: functional
Method in brief: as §1

Structure (SMILES) | inhibition of growth at 10 µM
COc1cc2nc(-c3ccc(C(F)(F)F)cc3)cc(OCCN3CCC(O)CC3)c2cc1OC | 13%

What follows are molecules tested on NCI/ADR-RES (assay: Growth inhibition of human NCI/ADR-RES cells at 10 uM incubated for 48 hrs by sulforhodamine B assay relative to control). Conditions: read-out: GI.
Assay type: functional
Method in brief: as §1

Structure (SMILES) | inhibition of growth at 10 µM
COc1cc2nc(-c3ccc(C(F)(F)F)cc3)cc(OCCN3CCC(O)CC3)c2cc1OC | 13%

The molecules below were run on SF-268 (assay: Growth inhibition of human SF-268 cells at 10 uM incubated for 48 hrs by sulforhodamine B assay relative to control). Conditions: read-out: GI.
Assay type: functional
Method in brief: as §1

Structure (SMILES) | inhibition of growth at 10 µM
COc1cc2nc(-c3ccc(C(F)(F)F)cc3)cc(OCCN3CCC(O)CC3)c2cc1OC | 13%

The molecules below were run on OVCAR-8 (assay: Growth inhibition of human OVCAR-8 cells at 10 uM incubated for 48 hrs by sulforhodamine B assay relative to control). Conditions: read-out: GI.
Assay type: functional
Method in brief: as §1

Structure (SMILES) | inhibition of growth at 10 µM
COc1cc2nc(-c3ccc(C(F)(F)F)cc3)cc(OCCN3CCC(O)CC3)c2cc1OC | 13%

What follows are molecules tested on HOP-62 (assay: Growth inhibition of human HOP-62 cells at 10 uM incubated for 48 hrs by sulforhodamine B assay relative to control). Conditions: read-out: GI.
Assay type: functional
Method in brief: as §3

Structure (SMILES) | inhibition of growth at 10 µM
COc1cc2nc(-c3ccc(C(F)(F)F)cc3)cc(OCCN3CCC(O)CC3)c2cc1OC | 13%

Each molecule was assayed on SR (assay: Growth inhibition of human SR cells at 10 uM incubated for 48 hrs by sulforhodamine B assay relative to control). Conditions: read-out: GI.
Assay type: functional
Method in brief: as §1

Structure (SMILES) | inhibition of growth at 10 µM
COc1cc2nc(-c3ccc(C(F)(F)F)cc3)cc(OCCN3CCC(O)CC3)c2cc1OC | 13%

What follows are molecules tested on BT-549 (assay: Growth inhibition of human BT-549 cells at 10 uM incubated for 48 hrs by sulforhodamine B assay relative to control). Conditions: read-out: GI.
Assay type: functional
Method in brief: as §3

Structure (SMILES) | inhibition of growth at 10 µM
COc1cc2nc(-c3ccc(C(F)(F)F)cc3)cc(OCCN3CCC(O)CC3)c2cc1OC | 13%

These molecules were tested on SK-MEL-28 (assay: Growth inhibition of human SK-MEL-28 cells at 10 uM incubated for 48 hrs by sulforhodamine B assay relative to control). Conditions: read-out: GI.
Assay type: functional
Method in brief: as §1

Structure (SMILES) | inhibition of growth at 10 µM
COc1cc2nc(-c3ccc(C(F)(F)F)cc3)cc(OCCN3CCC(O)CC3)c2cc1OC | 13%
